# Laboratory results published in publication PMC4862586 (The New England journal of medicine, 2015).
# Legend:
# [1] = tested on: CLL; conditions: cited from earlier work
# [2] = biological target: T1, Itk (Homo sapiens, UniProt Q08881); assay: Itk inhibition; assay type: cell-based
# T1 sequence (Q08881 1-620): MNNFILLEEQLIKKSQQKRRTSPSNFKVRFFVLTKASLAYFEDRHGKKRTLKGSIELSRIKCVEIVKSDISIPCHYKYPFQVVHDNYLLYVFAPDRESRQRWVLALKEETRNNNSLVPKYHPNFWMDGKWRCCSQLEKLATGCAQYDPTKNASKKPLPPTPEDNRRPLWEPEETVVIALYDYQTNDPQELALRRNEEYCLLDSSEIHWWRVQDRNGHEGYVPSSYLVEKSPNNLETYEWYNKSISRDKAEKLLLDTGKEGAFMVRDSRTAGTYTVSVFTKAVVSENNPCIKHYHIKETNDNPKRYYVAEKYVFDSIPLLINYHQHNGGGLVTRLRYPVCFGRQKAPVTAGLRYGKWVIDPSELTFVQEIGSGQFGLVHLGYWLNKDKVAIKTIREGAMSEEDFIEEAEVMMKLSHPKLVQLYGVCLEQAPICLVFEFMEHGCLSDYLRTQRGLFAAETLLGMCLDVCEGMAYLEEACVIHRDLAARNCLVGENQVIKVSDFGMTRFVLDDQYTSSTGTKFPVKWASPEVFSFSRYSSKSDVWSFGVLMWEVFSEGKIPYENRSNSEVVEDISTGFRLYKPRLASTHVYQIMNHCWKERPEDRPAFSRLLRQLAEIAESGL
# [3] = tested on: phosphorylated Btk; assay: Phosphorylation of Btk by intracellular flow cytometry; assay type: in vivo, human; conditions: respective time points across all cohorts
# In short: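 Patients with relapsed CLL received oral drug continuously at 100, 175, 250 or 400 mg once daily (dose escalation) or 100 mg twice daily (phase 2 expansion). Phosphorylated Btk in blood samples was measured by intracellular flow cytometry.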
# [4] = Serum immunoglobulins and immune cell numbers over time in patients; assay type: in vivo
# [5] = tested on: platelet aggregation; assay: Platelet aggregation derived from blood of patients; assay type: in vivo, human; conditions: blood of patients receiving the drug
# [6] = tested on: naturally occurring canine B-cell lymphomas; conditions: cited from earlier work
# [7] = tested on: pro-inflammatory cytokines; assay: Pro-inflammatory cytokine levels in patients; assay type: in vivo, human; conditions: from baseline to day 28 of treatment
# In short: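 Patients with relapsed CLL were dosed orally and continuously at 100–400 mg once daily or 100 mg twice daily. Change in serum cytokines from baseline was tested by Wilcoxon signed-rank. Only patients with baseline and every follow-up value were included, and there was no multiplicity adjustment.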
# [8] = tested on: patients with relapsed CLL; assay: Phase 1–2 multicenter study: safety, adverse events; assay type: in vivo
# [9] = Pharmacokinetics in patients, cycle 1, non-compartmental analysis; assay type: in vivo; conditions: human, po
# [10] = tested on: primary CLL cells; assay: B-cell receptor signaling in primary CLL cells; assay type: cell-based, human
# [11] = tested on: natural killer cells; assay type: cell-based, human; conditions: obinutuzumab-coated CLL cells
# [12] = tested on: relapsed CLL; assay: Phase 1–2 multicenter study: clinical response; assay type: in vivo, human; conditions: for Resolution of B symptoms: 16 patients with B symptoms at baseline
# [13] = tested on: EGFR; assay: EGFR signaling; assay type: cell-based
# [14] = all patients, median follow-up 14.3 months
compound,measurement,setting,value
C=CC(=O)Nc1cccc(Nc2nc(Nc3ccc(OCCOC)cc3)ncc2F)c1 [CC-292],Clinical results,[1]; CLL,inferior clinical results compared with ibrutinib
same,Tolerability,"[1]; human, in vivo",well tolerated
"CC#CC(=O)N1CCC[C@H]1c1nc(-c2ccc(C(=O)Nc3ccccn3)cc2)c2c(N)nccn12 [acalabrutinib, Acalabrutinib]",Itk inhibition,[2],lack of Itk inhibition
same,Phosphorylated Btk after treatment,[3],complete loss of phosphorylated Btk
same,"Serum IgG, IgA and IgM over time",[4]; excluding patients receiving intravenous immunoglobulin,did not demonstrate significant change
same,"T cell (CD4+, CD8+), natural killer cell and monocyte numbers over time","[4]; human, in vivo",no clinically significant change
same,Platelet aggregation,[5],not the former
same,Clinical responses,[6],objective clinical responses
same,Pro-inflammatory cytokines,[7],decreased significantly
same,Grade 5 event of pneumonia,[8]; N=61,† The all-grade column includes one patient with a Grade 5 event of pneumonia.
same,"Adverse event Arthralgia, All Grades","[8]; human, in vivo",10 (16) number of patients (percent)
same,"Adverse event Arthralgia, Grades 1–2","[8]; human, in vivo",9 (15) number of patients (percent)
same,"Adverse event Arthralgia, Grades 3–4","[8]; human, in vivo",1 (2) number of patients (percent)
same,"Adverse event Contusion, All Grades","[8]; human, in vivo",11 (18) number of patients (percent)
same,"Adverse event Contusion, Grades 1–2","[8]; human, in vivo",11 (18) number of patients (percent)
same,"Adverse event Contusion, Grades 3–4","[8]; human, in vivo",0 (0) number of patients (percent)
same,"Adverse event Decreased weight, All Grades","[8]; human, in vivo",10 (16) number of patients (percent)
same,"Adverse event Decreased weight, Grades 1–2","[8]; human, in vivo",10 (16) number of patients (percent)
same,"Adverse event Decreased weight, Grades 3–4","[8]; human, in vivo",0 (0) number of patients (percent)
same,"Adverse event Diarrhea, All Grades","[8]; human, in vivo",24 (39) number of patients (percent)
same,"Adverse event Diarrhea, Grades 1–2","[8]; human, in vivo",23 (38) number of patients (percent)
same,"Adverse event Diarrhea, Grades 3–4","[8]; human, in vivo",1 (2) number of patients (percent)
same,"Adverse event Fatigue, All Grades","[8]; human, in vivo",13 (21) number of patients (percent)
same,"Adverse event Fatigue, Grades 1–2","[8]; human, in vivo",11 (18) number of patients (percent)
same,"Adverse event Fatigue, Grades 3–4","[8]; human, in vivo",2 (3) number of patients (percent)
same,"Adverse event Headache, All Grades","[8]; human, in vivo",26 (43) number of patients (percent)
same,"Adverse event Headache, Grades 1–2","[8]; human, in vivo",26 (43) number of patients (percent)
same,"Adverse event Headache, Grades 3–4","[8]; human, in vivo",0 (0) number of patients (percent)
same,"Adverse event Hypertension, All Grades","[8]; human, in vivo",12 (20) number of patients (percent)
same,"Adverse event Hypertension, Grades 1–2","[8]; human, in vivo",8 (13) number of patients (percent)
same,"Adverse event Hypertension, Grades 3–4","[8]; human, in vivo",4 (7) number of patients (percent)
same,"Adverse event Increased weight, All Grades","[8]; human, in vivo",16 (26) number of patients (percent)
same,"Adverse event Increased weight, Grades 1–2","[8]; human, in vivo",15 (25) number of patients (percent)
same,"Adverse event Increased weight, Grades 3–4","[8]; human, in vivo",1 (2) number of patients (percent)
same,"Adverse event Nausea, All Grades","[8]; human, in vivo",12 (20) number of patients (percent)
same,"Adverse event Nausea, Grades 1–2","[8]; human, in vivo",12 (20) number of patients (percent)
same,"Adverse event Nausea, Grades 3–4","[8]; human, in vivo",0 (0) number of patients (percent)
same,"Adverse event Peripheral edema, All Grades","[8]; human, in vivo",13 (21) number of patients (percent)
same,"Adverse event Peripheral edema, Grades 1–2","[8]; human, in vivo",13 (21) number of patients (percent)
same,"Adverse event Peripheral edema, Grades 3–4","[8]; human, in vivo",0 (0) number of patients (percent)
same,"Adverse event Petechiae, All Grades","[8]; human, in vivo",10 (16) number of patients (percent)
same,"Adverse event Petechiae, Grades 1–2","[8]; human, in vivo",10 (16) number of patients (percent)
same,"Adverse event Petechiae, Grades 3–4","[8]; human, in vivo",0 (0) number of patients (percent)
same,"Adverse event Pyrexia, All Grades","[8]; human, in vivo",14 (23) number of patients (percent)
same,"Adverse event Pyrexia, Grades 1–2","[8]; human, in vivo",12 (20) number of patients (percent)
same,"Adverse event Pyrexia, Grades 3–4","[8]; human, in vivo",2 (3) number of patients (percent)
same,"Adverse event Upper respiratory tract infection, All Grades","[8]; human, in vivo",14 (23) number of patients (percent)
same,"Adverse event Upper respiratory tract infection, Grades 1–2","[8]; human, in vivo",14 (23) number of patients (percent)
same,"Adverse event Upper respiratory tract infection, Grades 3–4","[8]; human, in vivo",0 (0) number of patients (percent)
same,Most common adverse events: diarrhea,"[8]; human, in vivo",39%
same,Most common adverse events: headache,"[8]; human, in vivo",43%
same,Most common adverse events: increased weight,"[8]; human, in vivo",26%
same,Most common adverse events: pyrexia,"[8]; human, in vivo",23%
same,Most common adverse events: upper respiratory tract infection,"[8]; human, in vivo",23%
same,Dose-limiting toxicities,[8]; in vivo,No dose-limiting toxicities
same,Major hemorrhage or atrial fibrillation,[8]; in vivo,No major hemorrhage or atrial fibrillation
same,"Severe diarrhea, rash, arthralgia/myalgia, bruising and bleeding events",[8]; in vivo,rare
same,Tolerability of long-term therapy,[8]; in vivo,well tolerated
same,Absorption and elimination,[9]; in vivo,rapidly absorbed and eliminated
same,half-life,[9]; plasma,~1 h
same,Inhibition of B-cell receptor signaling,[10],dose-dependent inhibition
same,Inhibition of antibody-mediated killing by natural killer cells,[11],does not inhibit
same,Response rate,[12]; 4 patients with prior idelalisib therapy,100%
same,Resolution of B symptoms,[12]; by cycle 4,88 % of patients
same,Resolution of B symptoms,[12]; by cycle 9,100 % of patients
same,Response rate,[12]; 18 patients with del(17)(p13.1),100%
same,Patients experiencing reduction in lymphadenopathy,[12]; 59 of 60 patients,98%
same,Progression-free survival events,[12]; a death from pneumonia (13 months) and a single progression (16 months),2 events
same,Best overall response rate (partial response and partial response with lymphocytosis),[12]; [14],95%
same,Partial response with lymphocytosis,[12]; [14],10%
same,Stable disease,[12]; [14],5%
same,Cases of Richter’s transformation,[12]; median follow-up 14.3 months,No cases
same,"Improvements in hemoglobin levels, platelet count and absolute neutrophil count",[12]; patients with baseline cytopenia,noted in the great majority of patients
same,Inhibition of EGFR signaling,[13],does not inhibit
